A selection: hits, their analogues and other compounds. The true share with any hit is near 2.4%.
Rin1-Abl PPI inh – blocks binding of human Rin1 to Abl; TR-FRET Rin1/Abl binding, biochemical; inhibition, % at 7.35 µM; 360,000 compounds, 0.4% hits; P00519+Q13671; in the data active = inhibition above about 5%, passing the limit was not always enough
Rpn11 inh – blocks the human proteasome subunit Rpn11; 360,000 compounds, 0.59% hits; human 26S proteasome, Ub4-pepOG fluorescence polarization; 20S core pre-blocked with epoxomicin; inhibition, % at 20 µM; O00487;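 active = inhibition at 20 µM, scaled to each plate's controls, above about 33%, limit read from the data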
Target sequence (O00487 whole entry, looked up): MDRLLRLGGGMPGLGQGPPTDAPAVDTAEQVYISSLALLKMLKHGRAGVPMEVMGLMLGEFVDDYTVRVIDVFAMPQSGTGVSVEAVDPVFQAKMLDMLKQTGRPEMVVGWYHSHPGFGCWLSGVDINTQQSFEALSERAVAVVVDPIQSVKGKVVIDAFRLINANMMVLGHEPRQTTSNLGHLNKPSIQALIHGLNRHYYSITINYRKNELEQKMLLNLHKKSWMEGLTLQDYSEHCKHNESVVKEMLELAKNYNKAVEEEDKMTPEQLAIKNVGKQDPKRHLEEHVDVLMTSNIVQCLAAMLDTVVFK
Neddylation inh – blocks human cullin neddylation; 360,000 compounds, 0.58% hits; inhibition, % at 25 µM; P61081+Q13564; TR-FRET cullin neddylation, biochemical; in the data active = inhibition above about 36%
HNF4A DNA FP – change in binding of human HNF4 alpha to DNA | P41235 | HNF4a-FITC DNA binding, fluorescence polarization, 1 h | activity change, % at 10 µM | 360,000 compounds, 0.3% hits | AID 1224865; in the data active = activity change above about 30%, passing the limit was not always enough
CSN deneddyl inh – CSN deneddylation inhibition | Q92905 | Purified CSN, SCF-Nedd8-OG deneddylation, fluorescence polarization | inhibition, % at 12.5 µM | 360,000 compounds, 0.38% hits | AID 651999;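 active = pattern-corrected inhibition above about 35%, with an unprinted fluorescence ratio check between 0.5 and 1.5, limit read from the data, passing the limit was not always enough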;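 also: 0% = enzyme with substrate and 100% = substrate without enzyme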
Target sequence (Q92905 whole entry, looked up, one chain of several): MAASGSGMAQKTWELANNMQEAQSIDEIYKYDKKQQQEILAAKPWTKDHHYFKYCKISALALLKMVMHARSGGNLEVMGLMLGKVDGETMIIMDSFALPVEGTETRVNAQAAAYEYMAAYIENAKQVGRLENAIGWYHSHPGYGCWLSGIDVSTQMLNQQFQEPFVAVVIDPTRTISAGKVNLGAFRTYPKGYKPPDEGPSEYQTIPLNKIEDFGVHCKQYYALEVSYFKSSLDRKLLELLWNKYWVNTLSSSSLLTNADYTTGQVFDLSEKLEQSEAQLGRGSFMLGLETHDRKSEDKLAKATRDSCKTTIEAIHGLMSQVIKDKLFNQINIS
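Assay system: purified human Csn5 enzyme expressed in HEK293T cells; measure: % inhibition; also added: SCFSkp2-Nedd8OG substrate at 10 nM final; technique: fluorescence polarization; times: reaction 90 min, room temperature; medium: Tris buffer pH 7.5, NaCl, DTT, Tween-20, trehalose, ovalbumin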
TPT1 inhibitor – inhibitors of Candida albicans tRNA 2'-phosphotransferase TPT1 | recombinant caTPT1, FP RNA substrate dephosphorylation | AID 1962 | inhibition, % at 5 µM | 300,000 compounds, 0.81% hits;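 active = inhibition above the mean of all tested compounds plus 3 SD, set per screening campaign, cut at about 24% in these data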;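 also: plate controls were DMSO alone for no effect and ferristatin control at 100 nM for full effect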
caTPT1 confirm – confirmation of Candida albicans TPT1 inhibitors. shares compounds with TPT1 inhibitor. recombinant caTPT1, fluorescence polarization, RNase T1 coupled. inhibition, % at 5 µM. 2,400 compounds, 74% hits. AID 2149;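 active = inhibition above the primary screen limit, the mean inhibition of all tested compounds plus 3 SD, cut at about 25% in these data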
RNase T1 inh – RNase T1 inhibition in TPT1 counter-screen; shares compounds with TPT1 inhibitor; RNase T1 cleavage, fluorescence polarization, 1536-well; inhibition, % at 5 µM; 2,400 compounds, 83% hits;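 active = inhibition above the solvent-only control well mean plus 3 SD, limit set per screening run, cut at about 23% in these data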;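 also: plate controls were DMSO wells with enzyme for no effect and wells without RNase T1 for full effect; inhibitors block cleavage so intact labeled substrate keeps polarization high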
Active calls of the source: *; x = no result shown.

SMILES | Rin1-Abl PPI inh | Rpn11 inh | Neddylation inh | HNF4A DNA FP | CSN deneddyl inh | TPT1 inhibitor | caTPT1 confirm | RNase T1 inh
O=[N+]([O-])c1cccc(C2NCC(c3ccccc3Cl)c3c2[nH]c2ccccc32)c1 (configuration not stated) | 2.6 | 3.0 | -14.0 | -3.4 | -3.6 | 130.6* | 10.2 | 13.4
COc1cc(/C=C(\C#N)c2nc3ccccc3n2C)cc(OC)c1O | -3.0 | x | -59.9 | 2.8 | 17.5 | 82.7* | 100.6* | 101.2*
CCN1c2ccc(S(=O)(=O)N3CCOCC3)cc2N(Cc2ccc(OC)cc2)C1C (configuration not stated) | 0.0 | 10.0 | 5.9 | 4.0 | 2.1 | 31.9* | 48.3* | 59.4*
COC(=O)C1=C(C)OC(N)=C(C#N)C1c1ccccc1F (configuration not stated) | -0.3 | -4.0 | 8.4 | 0.0 | 2.5 | 0.8 | x | x
N#C/C(=C\c1ccc(C(=O)O)cc1)c1ccccn1 | 1.8 | -1.9 | -12.5 | -3.1 | 2.8 | -4.1 | x | x
Cc1nc(-c2ccc(NC(=O)c3ccc(Br)o3)cc2)cs1 | -0.7 | -0.9 | 5.6 | 1.0 | 2.1 | -4.2 | x | x
CCN(Cc1ccccc1)c1ccc(/C=C(\C#N)c2ccccn2)cc1 | -1.7 | 32.8 | 16.1 | 24.7 | 10.7 | 67.4* | 45.7* | 49.9*
CCN1CCc2nc(NC(=O)c3ccc4c(c3)OCCO4)sc2C1 | -1.1 | 31.4 | -0.3 | 17.2 | 11.0 | 35.7* | 21.5 | 28.2*
Cc1cc(Br)ccc1S(=O)(=O)n1ccnc1C | 0.5 | 5.6 | 1.2 | 1.3 | -3.7 | -2.6 | x | x
Cc1ccc(NC(=O)CSc2nc(=O)n(CCCN3CCOCC3)c3c2CCCC3)c(C)c1 | 1.8 | -5.0 | -0.4 | 1.0 | -4.9 | 66.0* | 2.9 | 4.1
Cc1[nH]n(-c2ccccc2)c(=O)c1C(c1cccc([N+](=O)[O-])c1O)c1c(C)[nH]n(-c2ccccc2)c1=O | -0.2 | -3.4 | -28.6 | 0.3 | -0.2 | 2.2 | x | x
COc1ccc2o/c(=N\O)c(C(=O)Nc3ccccc3OC)cc2c1 | 0.9 | -0.1 | 9.7 | 1.2 | 3.6 | 162.5* | 126.5* | 125.1*
CCN(CC)S(=O)(=O)c1ccc(OC)c(NC(=S)Nc2cccc(C)c2C)c1 | 5.0 | 0.2 | 13.8 | -1.3 | -8.0 | 0.4 | x | x
COCCN(C(=O)c1oc2ccccc2c1COC)c1c(N)n(CC(C)C)c(=O)[nH]c1=O | 4.2 | -5.1 | 5.7 | 6.7 | -5.7 | x | x | x
N#C/C(=C/c1ccc(N2CCCCCC2)o1)c1ccc(F)cc1 | 1.1 | x | -6.2 | 84.3 | 4.8 | 157.9* | 182.0* | 167.6*
O=C(Sc1ccc(Cl)cc1)c1ccccn1 | 0.9 | 0.9 | 11.4 | 0.5 | 4.5 | 2.3 | x | x
Cc1ccc(-n2nnnc2SCC(=O)Nc2ncc(Cc3ccccc3Cl)s2)cc1 | -0.1 | -6.3 | -3.6 | -1.0 | -1.3 | 12.6 | x | x
COc1cc(/C=N/N2C(=O)CSC2=S)ccc1O | -6.1 | 49.0* | -11.5 | 20.6 | 19.2 | 28.5* | 28.2* | 39.6*
COc1cc(/C=C/C(=O)c2ccc3c(c2)OCO3)cc(Cl)c1O | 0.9 | x | 8.9 | 11.5 | 18.5 | 81.6* | 94.3* | 96.1*
CC(=O)c1cccc(NC(=O)C2Cc3c(-c4cccc(F)c4)ccnc3O2)c1 (configuration not stated) | -1.4 | 0.1 | 4.8 | 2.4 | 0.7 | x | x | x
COc1nc(C)nc(Cl)c1NC1=NCCN1 | 2.7 | 3.9 | 3.1 | 1.2 | 2.8 | 2.7 | x | x
CCCCc1ccc(-c2csc(/C(C#N)=C/c3ccco3)n2)cc1 | -1.3 | 13.8 | 14.5 | 5.4 | 23.8 | 4.7 | x | x
C[C@@H]1CCCCO[C@H](CN(C)S(=O)(=O)c2cccs2)[C@@H](C)CN([C@H](C)CO)C(=O)c2cc(NC(=O)C3CCCCC3)ccc2O1 | 1.8 | 1.3 | 1.0 | 1.1 | -3.5 | x | x | x
CN1C2CCC1/C(=C/c1cccn1C)C(=O)/C2=C\c1cccn1C | -17.8 | x | -194.9 | 138.1 | -31.2 | 121.4* | 123.3* | 117.1*
COc1ccc(N/C=C\C(=O)c2ccc(Br)cc2)cc1OC | 1.1 | x | 0.9 | 123.3 | 52.9* | 33.6* | 50.0* | 60.0*
SMILES | Rin1-Abl PPI inh | Rpn11 inh | Neddylation inh | HNF4A DNA FP | CSN deneddyl inh | TPT1 inhibitor | caTPT1 confirm | RNase T1 inh
CCN(CC)c1ccc(C=N/C(C#N)=C(\N)C#N)cc1 | -1.0 | x | -2.8 | 27.6 | 27.5 | 82.6* | 116.4* | 121.0*
Cc1cc(/C=C2/SC(=S)N(c3cccc(C(F)(F)F)c3)C2=O)c(C)n1-c1cccnc1 | 3.0 | 37.1 | -6.2 | 63.6* | 52.9* | 87.7* | 91.6* | 98.9*
O/C(=C\c1ccc2ccccc2n1)c1ccc(O)cc1O | -3.8 | x | -57.6 | 64.9* | 37.5 | 98.0* | 109.9* | 107.9*
Cc1ccc([N+](=O)[O-])c(C(=O)N/N=C/c2cccs2)c1 | 2.0 | -7.0 | -14.0 | 2.0 | -2.8 | -1.1 | x | x
CC(C)[C@H](NC(=O)[C@@H]1Cc2ccccc2CN1C(=O)OC(C)(C)C)C(=O)NCC1CCCO1 (some centres not stated) | -4.5 | 2.0 | 3.4 | 6.3 | 1.8 | 1.2 | x | x
Cc1ccc(S(=O)(=O)NN2C(=O)/C(=C/c3cccn3C)SC2=S)cc1 | x | x | x | x | x | 56.6* | 60.1* | 74.2*
COC(=O)/C=C/C(=O)N1CCN(c2cccc(Cl)c2)CC1 | x | x | x | x | x | 47.5* | 3.2 | 8.0
CC1=CC2C(C3C=CC2(C)C(=O)C3(C)O)C(C)(O)C1=O (configuration not stated) | 0.4 | 1.0 | -0.1 | 4.4 | 4.8 | x | x | x
Cc1sc2nc(SCC(=O)Nc3ccccc3F)[nH]c(=O)c2c1C | -0.7 | 0.0 | -40.7 | -0.2 | -3.3 | 2.4 | x | x
N#Cc1cc(C(=O)c2cc(F)ccc2O)cn(-c2nccs2)c1=O | -4.4 | x | -41.4 | 36.3 | -47.0 | 55.0* | 56.7* | 66.8*
O=C1c2cccc3c(N4CCCCC4)ccc(c23)C(=O)N1c1ccc(O)cc1 | -0.2 | x | -43.8 | -103.6 | 14.9 | 72.5* | 60.7* | 61.4*
O=[N+]([O-])c1ccc(N2CCN(Cc3ccccc3)CC2)s1 | -13.3 | 35.9 | -86.1 | 27.8 | 10.6 | 31.1* | 38.0* | 50.1*
COc1cc(/C=C(\C#N)c2nc3ccccc3[nH]2)cc(OC)c1O | -4.3 | x | -413.5 | 104.3 | 157.2 | 137.3* | 133.4* | 124.4*
CC(Oc1ccccc1)C(=O)N1CCC2(CC1)CC(=O)c1ccccc1O2 (configuration not stated) | 2.9 | 0.3 | 17.1 | 1.6 | -2.2 | -1.1 | x | x

Screening data deposited in PubChem BioAssay by several laboratories.
